One block for each molecule: values may come before it. No end group written: not given here. rhodamine = not defined here
Assays:
[1] = target: par3-PDZ3; details: read-out: Kd for par3-PDZ3; reported value; ref [16]; cited from earlier work
[2] = target: par3-PDZ3 (Mus musculus, UniProt Q99NH2); assay: Fluorescence polarization titration of rhodamine-labeled peptides with par3-PDZ3; type: binding, M. musculus; details: rhodamine labeled peptide
Procedure, shortened: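 Mouse par3-PDZ3 (residues 581–689) was expressed in E. coli SG13009 with a cleavable N-terminal His8 tag, purified by Ni2+ affinity, TEV-cleaved and cation-exchange purified. Increasing par3-PDZ3 was titrated into 100nM N-terminally rhodamine-labelled synthetic peptide in 50mM HEPES, 100mM NaCl, 1mM DTT, 1mM EDTA, pH 7.4, 298K (ex 562nm/em 582nm). Kd came from fitting a single-site hyperbolic binding equation.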

[3] = target: par3-PDZ3 (residues 581 to 689 of M. musculus par3) (M. musculus, UniProt Q99NH2 581-689); assay: fluorescence polarisation
Chain of par3-PDZ3 (residues 581 to 689 of M. musculus par3) (Q99NH2 581-689): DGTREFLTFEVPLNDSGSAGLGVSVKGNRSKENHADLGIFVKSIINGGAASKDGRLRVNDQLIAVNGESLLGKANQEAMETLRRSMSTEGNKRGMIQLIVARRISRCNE

Chain of par3-PDZ3 (Mus musculus, UniProt Q99NH2) (Q99NH2 581-689): as above

Molecule: DEDQHSQITKVcoo-
- Kd [1]: 19 µM

B2: rhodamine-labeled VE-Cad (773-784) Y774A (peptide, UniProt P55284 773-784, looked up)
peptide: rhodamine-LAGSDPQEELII
modifications: reading uncertain
- binding result [3]: binds

Other lines, results leading:

- interaction with par3-PDZ3 (detected or not) [2]: failed to detect any interaction
Molecule: QHSQITKVcoo-

- Kd [3]: 6 µM
B1: rhodamine-labeled VE-Cad (773-784) (peptide)
peptide: rhodamine-LYGSDPQEELII
modifications: reading uncertain
